In ChEMBL document CHEMBL2321751, “Optimization of chloronitrobenzamides (CNBs) as therapeutic leads for human African trypanosomiasis (HAT)” (J Med Chem, 2013):
Values after ≈ are worked out from the molar mass of the structure shown.

How the values were obtained:
[1] = tested on: Trypanosoma brucei brucei; test: Antitrypanosomal activity against blood stream stage of Trypanosoma brucei brucei after 48 hrs by Cell Titre Glo assay; type: functional, organism-based
Summary of the method: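 Culture-adapted parasites were grown in HMI-9 with 10% heat-inactivated FBS, 10% Serum Plus and penicillin/streptomycin to 1 × 10⁶ cells/mL, then diluted to 1 × 10⁴ cells/mL. DMSO dilution series were pin-transferred and plates held 48 h at 37 °C in 5% CO2. After 30 min at room temperature, CellTiter-Glo was added and luminescence read after 8 min.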

[2] = Kinetic solubility of the compound in PBS buffer at pH 7.4 after 18 hrs by UV spectrophotometric analysis; type: physicochemical; details: for Kinetic_solubility: buffer, pH 7.4, 18 h, BLD = below limit of detection; for solubility kinetic at 18 h: PBS buffer, pH 7.4, read-out: Kinetic_solubility
Summary of the method: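 Compound from a 10 mM stock was added to PBS pH 7.4 and left 18 h at room temperature. The suspension was filtered, and the filtrate was mixed 1:1 with 1-propanol. Solubility was derived from UV spectrum AUC (250–500 nm) relative to a 1-propanol/PBS reference. Run in triplicate.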

[3] = tested on: Raji; test: Cytotoxicity against human Raji cells after 72 hrs by Cell Titre Glo assay; type: cell-based
Summary of the method: (§1)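 Human cells grown to 80% confluence were plated in 384-well format and received compound dilutions by pin tool. After 72 h at 37 °C in 5% CO2, viability was measured by CellTiter-Glo luminescence.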

[4] = tested on: BJ; test: Cytotoxicity against human BJ cells after 72 hrs by Cell Titre Glo assay; type: cell-based; summary of the method: as §1
[5] = tested on: HEK293; test: Cytotoxicity against HEK293 cells after 72 hrs by Cell Titre Glo assay; type: cell-based; details: Homo sapiens, HEK293, 72 h; summary of the method: as §1
[6] = tested on: HepG2; test: Cytotoxicity against human HepG2 cells after 72 hrs by Cell Titre Glo assay; type: cell-based; details: HepG2, 72 h; summary of the method: as §1
[7] = tested on: Trypanosoma brucei brucei; test: Antitrypanosomal activity against Trypanosoma brucei brucei 221 after 48 hrs by Cell Titre Glo assay; type: functional, organism-based; details: Trypanosoma brucei, 221, 48 h
Summary of the method: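 Bloodstream-form parasites grown in HMI-9 with 10% heat-inactivated FBS, 10% Serum Plus and penicillin/streptomycin at 37 °C, 5% CO₂, to 1 × 10⁶ cells/mL. Diluted to 1 × 10⁴ cells/mL, then dosed with a DMSO dilution series by pin transfer. Incubated 48 h at 37 °C, 5% CO₂. Viability read by CellTiter-Glo luminescence. EC₅₀ from a variable-slope sigmoidal fit. Mean of six replicates, errors as 95% CI.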

[8] = Permeability of the compound at pH 7.4 by PAMPA; type: ADME; details: for permeability: pampa, BLD = below limit of detection; for Papp: PAMPA, read-out: permeability
Summary of the method: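 Compound (10 mM DMSO stock) was diluted in system solution buffer pH 7.4 and placed in the donor chamber of a PAMPA sandwich whose membrane was coated with GIT lipid. Acceptor buffer filled the acceptor chamber, and the assembly was stirred for 30 min. Donor and acceptor UV spectra (250–500 nm) were compared with a reference to give the permeability coefficient. Run in triplicate.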

[9] = Half life in human liver microsomes; type: ADME, Microsome
Summary of the method: (§2)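 Liver microsomes (human: pooled from 200 mixed-gender donors; mouse: female […]) were diluted in 0.1 M potassium phosphate, pH 7.4, with EDTA, then spiked from a 2 mM DMSO/acetonitrile compound stock. Reactions were started with cofactor solutions A+B and kept at 37 °C with shaking. Samples at 0, 0.5, 1, 2 and 4 h were quenched with cold methanol containing 10 μM warfarin and analysed by UPLC-MS (SIR). k = −2.303 × slope of log peak-area ratio versus time; t1/2 = 0.693/k.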

[10] = Half life in mouse liver microsomes; type: ADME, Microsome; summary of the method: as §2
[11] = tested on: Trypanosoma brucei gambiense; test: Antitrypanosomal activity against Trypanosoma brucei gambiense STIB930 after 70 hrs by Alamar Blue assay; type: functional, organism-based; details: STIB930, 70 h
Summary of the method: (§3)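 T. b. gambiense strains were grown in HMI-9 with 15% heat-inactivated FBS and 5% human serum. 10000 trypanosomes per well were seeded into serial drug dilutions and held 70 h at 37 °C in humidified 5% CO2. Resazurin was then added for a further 4–6 h, and fluorescence was read (ex 536/em 588 nm). IC50 was taken by linear regression from sigmoidal dose-inhibition curves.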

[12] = tested on: Trypanosoma brucei rhodesiense; test: Antitrypanosomal activity against bloodstream forms of wild type Trypanosoma brucei rhodesiense STIB900 after 70 hrs by Alamar Blue assay; type: functional, organism-based; details: STIB900, 70 h
Summary of the method: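 T. b. rhodesiense STIB 900 was cultured in MEM with Earle's salts and Baltz supplements (0.2 mM 2-mercaptoethanol, 1 mM Na-pyruvate, 0.5 mM hypoxanthine, 15% heat-inactivated horse serum). 2000 bloodstream forms per well were exposed to serial drug dilutions for 70 h at 37 °C in humidified 5% CO2. Resazurin followed for 2–4 h, read by fluorescence (ex 536/em 588 nm). IC50 came from sigmoidal curves by linear regression.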

[13] = tested on: Trypanosoma brucei gambiense; test: Antitrypanosomal activity against Trypanosoma brucei gambiense KO48 after 70 hrs by Alamar Blue assay; type: functional, organism-based; details: KO48, 70 h; summary of the method: as §3
[14] = tested on: Trypanosoma brucei gambiense; test: Antitrypanosomal activity against Trypanosoma brucei gambiense DAL 898R after 70 hrs by Alamar Blue assay; type: functional, organism-based; summary of the method: as §3

| Compound | EC50 [1] | EC50 [7] | EC50 [11] | EC50 [12] | EC50 [3] | EC50 [4] | EC50 [5] | EC50 [6] | further results |
| --- | --- | --- | --- | --- | --- | --- | --- | --- | --- |
| O=C(Nc1ccc(F)c(Cl)c1)c1cc([N+](=O)[O-])ccc1Cl | 950 nM |  |  |  |  |  |  |  |  |
| COc1ccc(-c2nc3ccccc3s2)cc1NC(=O)c1cc([N+](=O)[O-])c(N2CCN(C)CC2)cc1Cl |  | 140 nM | 73 nM | 170 nM | > 25000 nM | > 25000 nM | > 25000 nM | > 25000 nM | solubility kinetic at 18 h [2]: 0.5 µM (≈ 0.269 µg/mL); Papp [8]: 676 ×10⁻⁶ cm/s |
| COC(=O)C1CCN(c2cc(Cl)c(C(=O)Nc3cc(-c4nc5ccccc5s4)ccc3C)cc2[N+](=O)[O-])CC1 |  | 310 nM |  |  | > 25000 nM | > 25000 nM | > 25000 nM | > 25000 nM | Kinetic_solubility [2]: BLD; Papp [8]: 24 ×10⁻⁶ cm/s |
| O=C(Nc1ccc([N+](=O)[O-])cc1)c1cc([N+](=O)[O-])ccc1Cl | 1800 nM |  |  |  |  |  |  |  |  |
| O=C(Nc1ccc2oc(-c3ccc(F)cc3)nc2c1)c1cc([N+](=O)[O-])ccc1Cl | 640 nM | 6000 nM | 420 nM | 3800 nM |  |  |  |  | EC50 [13]: 2600 nM; EC50 [14]: 4400 nM |
| O=C(Nc1nc(-c2ccc(F)cc2)cs1)c1cc([N+](=O)[O-])ccc1Cl | 370 nM |  |  |  |  |  |  |  |  |
| O=C(Nc1nc(-c2ccc(F)cc2F)cs1)c1cc([N+](=O)[O-])ccc1Cl | 400 nM |  |  |  |  |  |  |  |  |
| Cc1sc(NC(=O)c2cc([N+](=O)[O-])ccc2Cl)nc1-c1ccccc1 | 540 nM |  |  |  |  |  |  |  |  |
| Cc1ccc(-c2csc(NC(=O)c3cc([N+](=O)[O-])ccc3Cl)n2)cc1 | 1200 nM |  |  |  |  |  |  |  |  |
| COc1ccc(OC)c(-c2csc(NC(=O)c3cc([N+](=O)[O-])ccc3Cl)n2)c1 | 2100 nM |  |  |  |  |  |  |  |  |

The next lines start with results.

| EC50 [1] | EC50 [7] | EC50 [11] | EC50 [12] | Compound | EC50 [3] | EC50 [4] | EC50 [5] | EC50 [6] | further results |
| --- | --- | --- | --- | --- | --- | --- | --- | --- | --- |
| 1600 nM |  |  |  | O=C(Nc1nc2ccccc2s1)c1cc([N+](=O)[O-])ccc1Cl |  |  |  |  |  |
|  | 680 nM |  |  | Cc1c(NC(=O)c2cc([N+](=O)[O-])ccc2Cl)cccc1-c1nc2ccccc2s1 | > 25000 nM | > 25000 nM | > 25000 nM | > 25000 nM | Kinetic_solubility [2]: BLD; permeability [8]: BLD |
|  | 120 nM | 63 nM | 73 nM | COc1ccc(-c2nc3ccccc3s2)cc1NC(=O)c1cc([N+](=O)[O-])ccc1Cl | > 25000 nM | > 25000 nM | > 25000 nM | > 25000 nM | Kinetic_solubility [2]: BLD; half-life [9]: 3.7 h; half-life [10]: > 4 h; permeability [8]: BLD |
|  | 160 nM | 200 nM | 230 nM | O=C(Nc1cc(-c2nc3ccccc3s2)ccc1F)c1cc([N+](=O)[O-])ccc1Cl | > 25000 nM | > 25000 nM | > 25000 nM | > 25000 nM | Kinetic_solubility [2]: BLD; Papp [8]: 191 ×10⁻⁶ cm/s |
|  | 250 nM | 63 nM | 69 nM | O=C(Nc1ccc(F)c(-c2nc3ccccc3s2)c1)c1cc([N+](=O)[O-])ccc1Cl | > 25000 nM | > 25000 nM | > 25000 nM | > 25000 nM | solubility kinetic at 18 h [2]: 0.49 µM (≈ 0.21 µg/mL); Papp [8]: 17 ×10⁻⁶ cm/s |
|  | 58 nM | 170 nM | 140 nM | O=C(Nc1ccc(F)c(-c2nc3ccccc3s2)c1)c1cc([N+](=O)[O-])c(N2CCNCC2)cc1Cl | > 25000 nM | > 25000 nM | > 25000 nM | > 25000 nM | half-life [9]: > 4 h; half-life [10]: > 4 h |
| 2800 nM |  |  |  | O=C(Nc1ccc2oc(-c3ccccc3Cl)nc2c1)c1cc([N+](=O)[O-])ccc1Cl |  |  |  |  |  |
| 4200 nM |  |  |  | O=C(Nc1ccc2oc(-c3ccccc3Br)nc2c1)c1cc([N+](=O)[O-])ccc1Cl |  |  |  |  |  |
| 4900 nM |  |  |  | O=C(Nc1ccc2oc(-c3ccccc3F)nc2c1)c1cc([N+](=O)[O-])ccc1Cl |  |  |  |  |  |
| 6100 nM |  |  |  | O=C(Nc1ccc2oc(-c3ccccc3)nc2c1)c1cc([N+](=O)[O-])ccc1Cl |  |  |  |  |  |
